Measured values reported in ChEMBL document CHEMBL4024770, “Augmentation of Anticancer Drug Efficacy in Murine Hepatocellular Carcinoma Cells by a Peripherally Acting Competitive N-Methyl-d-aspartate (NMDA) Receptor Antagonist” (J Med Chem, 2017).

Tests used:
[1] = molecular target: Glutamate receptor ionotropic, kainate 1 (Rattus norvegicus, UniProt P22756); assay: Displacement of [3H]-SYM2081 from recombinant homomeric rat GluK1 (Q)1b receptor expressed in baculovirus infected Sf9 insect cell membranes by scintillation counting method
Sequence of Glutamate receptor ionotropic, kainate 1 (P22756 whole entry): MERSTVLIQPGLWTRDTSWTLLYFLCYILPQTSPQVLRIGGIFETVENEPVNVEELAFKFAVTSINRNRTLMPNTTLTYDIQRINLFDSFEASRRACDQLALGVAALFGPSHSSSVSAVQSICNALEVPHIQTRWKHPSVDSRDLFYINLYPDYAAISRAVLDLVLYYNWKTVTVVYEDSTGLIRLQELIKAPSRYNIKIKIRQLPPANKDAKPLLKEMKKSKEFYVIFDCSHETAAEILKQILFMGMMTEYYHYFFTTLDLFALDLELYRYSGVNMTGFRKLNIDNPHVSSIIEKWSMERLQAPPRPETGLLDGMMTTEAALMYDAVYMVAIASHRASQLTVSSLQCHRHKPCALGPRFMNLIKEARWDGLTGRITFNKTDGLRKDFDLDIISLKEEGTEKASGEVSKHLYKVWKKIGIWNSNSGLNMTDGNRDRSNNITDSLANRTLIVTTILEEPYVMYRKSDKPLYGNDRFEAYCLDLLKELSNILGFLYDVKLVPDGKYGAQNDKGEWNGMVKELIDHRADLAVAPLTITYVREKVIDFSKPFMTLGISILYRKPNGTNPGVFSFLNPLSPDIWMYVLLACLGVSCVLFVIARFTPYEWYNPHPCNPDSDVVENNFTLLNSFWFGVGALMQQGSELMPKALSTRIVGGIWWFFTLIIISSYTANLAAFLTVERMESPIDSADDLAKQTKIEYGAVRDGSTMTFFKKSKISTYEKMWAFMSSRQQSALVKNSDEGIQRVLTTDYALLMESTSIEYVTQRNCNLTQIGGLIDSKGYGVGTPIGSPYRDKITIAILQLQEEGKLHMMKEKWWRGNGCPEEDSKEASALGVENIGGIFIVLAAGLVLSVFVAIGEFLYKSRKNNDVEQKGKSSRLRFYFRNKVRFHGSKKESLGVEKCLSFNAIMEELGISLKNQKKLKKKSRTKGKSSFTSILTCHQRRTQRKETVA

[2] = species: Mus musculus; assay: Antagonist activity at NMDA receptor in Nras driven p53 deficient mouse HCC cell membranes assessed as LPS-stimulated PGE2 levels at 10 uM after 24 hrs by LC-MS/MS method (reference value: 162 +/- 7%); parameters: scale not given: the % may be the effect or the level left
Outline: (§1)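 Mouse Nras-driven p53−/− HCC cells in DMEM with 2 mM L-glutamine, 10% heat-inactivated FBS and penicillin/streptomycin. Cells incubated 24 h with or without antagonist, either without LPS or with 2.5 μg/mL LPS in the growth medium. Cells washed three times with ice-cold HBSS and lysed in acetonitrile on ice. PGE₂ in lysates measured by LC-MS/MS (LLOQ 1 nM) and expressed as % of control; n=3.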

[3] = Displacement of [3H]-CGP-39653 from NMDA receptor in Sprague-Dawley rat brain synaptosomes after 60 mins by scintillation counting method; assay type: subcellular
[4] = Displacement of [3H]-KA from KA receptor in Sprague-Dawley rat brain synaptosomes after 60 mins by scintillation counting method; assay type: subcellular
[5] = tested on: Plasma; assay: Tmax in mouse plasma at 10 mg/kg, ip administered as bolus dose by LC-MS/MS analysis; assay type: ADME, organism-based; conditions: in vivo
Outline: (§2)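 Adult male mice (25 ± 5 g) given a single 10 mg/kg i.p. bolus, prepared as a 5.0 mM solution in 0.9% NaCl. Animals were decapitated at five time points between 10 and 240 min. Plasma was precipitated with acetonitrile containing internal standard. Brain and liver were homogenized in water (1:3) and precipitated the same way. Analysis by LC-MS/MS, with AUC0–240, Cmax, tmax, t½β and liver/plasma ratio derived from the concentration-time data.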

[6] = tested on: Liver; assay: Tmax in mouse liver at 10 mg/kg, ip administered as bolus dose by LC-MS/MS analysis; assay type: ADME, organism-based; conditions: in vivo; outline: as §2
[7] = tested on: Plasma; assay: Elimination half life in mouse plasma at 10 mg/kg, ip administered as bolus dose by LC-MS/MS analysis; assay type: ADME, organism-based; conditions: in vivo; outline: as §2
[8] = molecular target: Glutamate NMDA receptor; Grin1/Grin2a (Rattus norvegicus, UniProt P35439+Q00959); assay: Antagonist activity at recombinant rat GluN1a/GluN2A expressed in Xenopus laevis oocytes assessed as inhibition of glycine/glutamate-mediated current responses by two-electrode voltage clamp method; assay type: cell-based
Sequence of Glutamate NMDA receptor; Grin1/Grin2a (Q00959 whole entry, other chains not shown): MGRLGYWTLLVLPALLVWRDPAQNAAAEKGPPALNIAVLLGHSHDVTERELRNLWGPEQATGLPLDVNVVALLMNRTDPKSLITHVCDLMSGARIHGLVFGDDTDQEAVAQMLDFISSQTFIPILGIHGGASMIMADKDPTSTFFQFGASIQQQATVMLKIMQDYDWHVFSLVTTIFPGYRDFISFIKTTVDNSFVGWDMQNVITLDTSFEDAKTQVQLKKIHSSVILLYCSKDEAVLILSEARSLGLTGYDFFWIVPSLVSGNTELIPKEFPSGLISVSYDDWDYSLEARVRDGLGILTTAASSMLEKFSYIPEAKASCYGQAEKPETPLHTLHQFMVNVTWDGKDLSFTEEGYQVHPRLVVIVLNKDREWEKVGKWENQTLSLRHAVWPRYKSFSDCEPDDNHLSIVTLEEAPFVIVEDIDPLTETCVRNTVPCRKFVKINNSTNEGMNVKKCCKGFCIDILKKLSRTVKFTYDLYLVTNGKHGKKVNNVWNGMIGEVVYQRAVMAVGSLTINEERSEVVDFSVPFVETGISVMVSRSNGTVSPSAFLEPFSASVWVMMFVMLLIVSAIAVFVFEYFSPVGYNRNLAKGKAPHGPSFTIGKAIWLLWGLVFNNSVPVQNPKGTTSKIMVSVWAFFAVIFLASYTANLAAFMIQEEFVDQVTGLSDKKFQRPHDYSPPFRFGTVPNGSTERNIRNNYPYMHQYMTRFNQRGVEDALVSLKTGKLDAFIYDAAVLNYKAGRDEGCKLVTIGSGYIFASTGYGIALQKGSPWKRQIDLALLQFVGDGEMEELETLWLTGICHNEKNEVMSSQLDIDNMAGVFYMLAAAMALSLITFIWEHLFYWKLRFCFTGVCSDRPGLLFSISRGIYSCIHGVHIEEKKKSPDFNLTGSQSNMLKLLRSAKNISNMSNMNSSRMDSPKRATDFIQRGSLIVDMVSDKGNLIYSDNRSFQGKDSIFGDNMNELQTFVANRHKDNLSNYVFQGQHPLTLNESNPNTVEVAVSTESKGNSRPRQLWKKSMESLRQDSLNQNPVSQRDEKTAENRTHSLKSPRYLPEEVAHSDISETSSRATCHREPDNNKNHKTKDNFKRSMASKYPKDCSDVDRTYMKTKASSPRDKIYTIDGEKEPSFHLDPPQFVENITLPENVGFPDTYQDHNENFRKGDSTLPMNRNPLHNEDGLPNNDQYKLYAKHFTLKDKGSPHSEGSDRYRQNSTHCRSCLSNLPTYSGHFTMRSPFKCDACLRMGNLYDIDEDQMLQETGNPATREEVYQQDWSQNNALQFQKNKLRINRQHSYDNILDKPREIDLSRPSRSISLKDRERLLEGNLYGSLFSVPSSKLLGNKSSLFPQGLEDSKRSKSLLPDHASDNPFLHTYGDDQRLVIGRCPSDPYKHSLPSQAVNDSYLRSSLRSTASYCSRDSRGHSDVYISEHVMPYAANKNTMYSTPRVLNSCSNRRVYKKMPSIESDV
Outline: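 Xenopus oocytes were injected with rat GluN1 and GluN2A–D cRNA (1:2) and recorded 2–6 days later by TEVC at room temperature, −40 mV, in Ba2+-containing recording solution, pH 7.4. Currents were evoked by 100 μM glycine plus glutamate at 2–3× EC50: 10 μM for GluN2A, 3 μM for GluN2B and GluN2C, 1 μM for GluN2D. IC50 from Hill fits per oocyte; Ki estimated.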

[9] = species: Mus musculus; assay: Antagonist activity at NMDA receptor in Nras driven p53 deficient mouse HCC cell membranes assessed as Abcb1 protein expression levels at 10 uM by […] analysis relative to control; parameters: scale not given: the % may be the effect or the level left
Outline: (§3)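 Mouse Nras-driven p53−/− HCC cells in DMEM with 10% FBS, exposed 48 h with or without 10 μM antagonist, washed, pelleted and snap-frozen. Crude membrane fraction isolated. 50 μg protein reduced, alkylated, precipitated, then Lys-C digested (3 h, rt) and trypsin digested (1:100, 37°C, 16 h). One unique peptide per transporter quantified by multiplexed SRM/MRM LC-MS/MS against stable isotope-labelled standards. Unpaired two-tailed t-test versus control, n=4.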

[10] = species: Mus musculus; assay: (§4) Antagonist activity at NMDA receptor in Nras driven p53 deficient mouse HCC cell membranes assessed as decrease in Slc7a5 protein expression levels by measuring [14C]-L-leucine accumulation at 10 uM preincubated for 24 hrs followed by compound wash out and addition of [14C]-L-leucine measured after 5 mins by scintillation counting method relative to control; parameters: scale not given: the % may be the effect or the level left
Outline: (§5)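 Nras p53−/− HCC cells (1 × 10⁵/well) were pretreated 24 h with or without 10 μM. They were then washed 3× in warm HBSS (choline chloride, pH 7.4) and incubated at 37 °C with probe in HBSS. Incubation was 30 min for [3H]-digoxin, 20 μM fluorescein or 10 μM sorafenib, and 5 min for [14C]-L-leucine or [14C]-D-glucose. Cells were washed ice-cold and lysed in 0.1 M NaOH. Read-out was scintillation, fluorescence or LC-MS/MS, normalized to protein.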

[11] = species: Mus musculus; assay: Antagonist activity at NMDA receptor in Nras driven p53 deficient mouse HCC cell membranes assessed as Abcg2 protein expression levels at 10 uM by […] analysis relative to control; parameters: scale not given: the % may be the effect or the level left; outline: as §3
[12] = tested on: Liver; assay: Elimination half life in mouse liver at 10 mg/kg, ip administered as bolus dose by LC-MS/MS analysis; assay type: ADME, organism-based; conditions: in vivo; outline: as §2
[13] = tested on: Brain; assay: Cmax in mouse brain at 10 mg/kg, ip administered as bolus dose measured at 30 mins by LC-MS/MS analysis; assay type: ADME, organism-based; parameters: dose 10 mg/kg, route intraperitoneal; conditions: in vivo, 0.5 h; outline: as §2
[14] = species: Mus musculus; assay: Antagonist activity at NMDA receptor in Nras driven p53 deficient mouse HCC cell membranes assessed as PGE2 levels at 10 uM after 24 hrs by LC-MS/MS method relative to control; parameters: scale not given: the % may be the effect or the level left; outline: as §1
[15] = tested on: Liver; assay: Cmax in mouse liver at 10 mg/kg, ip administered as bolus dose by LC-MS/MS analysis; assay type: ADME, organism-based; parameters: dose 10 mg/kg, route intraperitoneal; conditions: in vivo; outline: as §2
[16] = tested on: Liver; assay: AUC (0 to 240 mins) in mouse liver at 10 mg/kg, ip administered as bolus dose by LC-MS/MS analysis; assay type: ADME, organism-based; parameters: dose 10 mg/kg, time < 4 hr, route intraperitoneal; conditions: in vivo, 4 h; outline: as §2
[17] = tested on: Brain; assay: Tmax in mouse brain at 10 mg/kg, ip administered as bolus dose by LC-MS/MS analysis; assay type: ADME, organism-based; conditions: in vivo; outline: as §2
[18] = species: Mus musculus; assay: as §4, with “in Abcb1” for “in Slc7a5”, “measuring [3H]-digoxin” for “measuring [14C]-L-leucine”, “of [3H]-digoxin” for “of [14C]-L-leucine”, “after 30” for “after 5”; parameters: scale not given: the % may be the effect or the level left; outline: as §5
[19] = species: Mus musculus; assay: Antagonist activity at NMDA receptor in Nras driven p53 deficient mouse HCC cell membranes assessed as potentiation of 2.5 uM sorafenib-mediated antiproliferative activity by measuring cell viability at 100 uM after 72 hrs by resazurin assay (reference value: […] +/- […]%)
[20] = Displacement of [3H]-AMPA from AMPA receptor in Sprague-Dawley rat brain synaptosomes after 30 mins by scintillation counting method; assay type: subcellular
[21] = species: Mus musculus; assay: Antagonist activity at NMDA receptor in Nras driven p53 deficient mouse HCC cell membranes assessed as PGE2 levels at 100 uM after 24 hrs by LC-MS/MS method relative to control; parameters: scale not given: the % may be the effect or the level left
Outline: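 Nras-driven p53−/− mouse HCC cells in DMEM/10% FBS were incubated 24 h with or without 100 μM compound. This was done without LPS and with LPS (2.5 μg/mL) in the growth medium. Cells were washed with ice-cold HBSS and lysed in acetonitrile on ice. PGE2 in the lysates was quantified by LC-MS/MS and expressed as % of control. Mean ± SEM, n=3; one-way ANOVA/Tukey.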

[22] = species: Mus musculus; assay: Antagonist activity at NMDA receptor in Nras driven p53 deficient mouse HCC cell membranes assessed as decrease in Abcb1/Abcg2 protein expression levels by measuring sorafenib accumulation at 10 uM preincubated for 24 hrs followed by compound wash out and addition of sorafenib measured after 30 mins by LC/MS-MS method relative to control; parameters: scale not given: the % may be the effect or the level left; outline: as §5

Ki [1]: 154 µM | Activity [2]: 127% | Ki [3]: 0.63 µM | pKi [3]: 6.22 | IC50 [4]: > 100 µM | Tmax [5]: 15 min | Tmax [6]: 30 min | beta t1/2 [7]: 30 min | IC50 [8]: 15 µM | Ki [8]: 4.7 µM | Activity [9]: 39% | Activity [10]: 81% | Activity [11]: 34% | beta t1/2 [12]: 36 min | Cmax [13]: 0.3 nmol/g | Activity [14]: 68% | Cmax [15]: 8.7 nmol/g | AUC [16]: 575 nmol·min/g | Tmax [17]: 30 min | Activity [18]: 149% | IC50 [20]: > 100 µM | Activity [21]: 48% | Activity [22]: 152%
Structure (SMILES): Cl.O=C(O)c1cc([C@H]2CCN[C@@H]2C(=O)O)ccc1Cl
Activity [19]: 30%
